Measured values: ChEMBL document CHEMBL1250467, “Design, synthesis, and anticonvulsant activity of new N-Mannich bases derived from spirosuccinimides and spirohydantoins” (Bioorg Med Chem, 2010)
Active and inactive are the calls of the source. The rule behind the calls is not given here.

Columns and labels:
Rattus norvegicus [1] = assay: Anticonvulsant activity in Sprague-Dawley rat assessed as protection against maximal electroshock-induced seizures at 30 mg/kg po after 1 hr; format: functional
In short: (§1)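 Male Sprague–Dawley rats, four per group, given 30 mg/kg orally as a 0.5% methylcellulose/water suspension. MES protection scored at 0.25, 0.5, 1, 2 and 4 h after dosing, motor impairment checked in parallel; data are the number of the four rats protected.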

Rattus norvegicus [2] = assay: Anticonvulsant activity in Sprague-Dawley rat assessed as protection against maximal electroshock-induced seizures at 30 mg/kg po after 0.25 hrs; format: functional; in short: as §1
Rattus norvegicus [3] = assay: Anticonvulsant activity in po dosed Sprague-Dawley rat assessed as protection against maximal electroshock-induced seizures; format: functional
In short: (§2)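 Male Sprague–Dawley rats dosed orally (0.5% methylcellulose/water suspension), groups of eight, tested at the previously estimated time of peak effect. Doses varied until at least three points lay in the 10–90% range of protection (MES, scPTZ) or minimal rotarod neurotoxicity. ED50/TD50 with 95% confidence intervals came from regression; PI = TD50/ED50.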

Mus musculus [4] = assay: Anticonvulsant activity in ip dosed CF1 albino mouse assessed as dose required to protect against subcutaneous pentylenetetrazole-induced seizures after 4 hrs; format: functional
In short: (§3)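 Male CF-1 mice; compounds suspended in 0.5% methylcellulose/water and injected ip at 30, 100 and 300 mg/kg. MES, scPTZ (pentylenetetrazole 85 mg/kg sc at the test time) and rotarod neurotoxicity were scored at 0.5 and 4 h. Value is the lowest dose active or toxic in half or more of the animals; signs such as ataxia or tremor were recorded.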

Rattus norvegicus [5] = species: Rattus norvegicus; assay: Protection index, ratio of TD50 for Sprague-Dawley rat by rotarod test to ED50 for Sprague-Dawley rat by maximal electroshock test; format: functional; in short: as §2
Mus musculus [6] = assay: Neurotoxicity in CF1 albino mouse assessed as unable to grasp rotarod at 100 mg/kg, ip after 4 hrs by rotarod test; format: toxicity, organism-based; parameters: dose 100 mg/kg, route intraperitoneal; details: in vivo; in short: as §3
Mus musculus [7] = assay: Anticonvulsant activity in ip dosed CF1 albino mouse assessed as dose required to protect against maximal electroshock-induced seizures after 4 hrs; format: functional; in short: as §3
Rattus norvegicus [8] = assay: Anticonvulsant activity in po dosed Sprague-Dawley rat assessed as time required to peak protection against seizures; format: functional
[9] = Neurotoxicity in po dosed Sprague-Dawley rat by rotarod test; format: toxicity, organism-based; details: in vivo; in short: as §2
Mus musculus [10] = assay: Anticonvulsant activity in ip dosed CF1 albino mouse assessed as dose required to protect against maximal electroshock-induced seizures after 0.5 hrs; format: functional; in short: as §3
Rattus norvegicus [11] = assay: Anticonvulsant activity in Sprague-Dawley rat assessed as protection against maximal electroshock-induced seizures at 30 mg/kg po after 0.5 hrs; format: functional; in short: as §1
Rattus norvegicus [12] = assay: Anticonvulsant activity in Sprague-Dawley rat assessed as protection against maximal electroshock-induced seizures at 30 mg/kg po after 4 hrs; format: functional; in short: as §1
Mus musculus [13] = assay: Anticonvulsant activity in ip dosed CF1 albino mouse assessed as dose required to protect against subcutaneous pentylenetetrazole-induced seizures after 0.5 hrs; format: functional; in short: as §3
Mus musculus [14] = assay: Neurotoxicity in CF1 albino mouse at 300 mg/kg, ip after 4 hrs by rotarod test; format: toxicity, organism-based; parameters: dose 300 mg/kg, route intraperitoneal; details: in vivo; in short: as §3
Rattus norvegicus [15] = assay: Anticonvulsant activity in Sprague-Dawley rat assessed as protection against maximal electroshock-induced seizures at 30 mg/kg po after 2 hrs; format: functional; in short: as §1
Rattus norvegicus [16] = assay: Anticonvulsant activity in po dosed Sprague-Dawley rat assessed as protection against subcutaneous pentylenetetrazole-induced seizures; format: functional; in short: as §2
Mus musculus [17] = assay: Neurotoxicity in CF1 albino mouse assessed as muscle spasms at 300 mg/kg, ip after 4 hrs by rotarod test; format: toxicity, organism-based, Muscle tissue; parameters: dose 300 mg/kg, route intraperitoneal; details: in vivo; in short: as §3
Mus musculus [18] = assay: Anticonvulsant activity in CF1 albino mouse assessed as protection against subcutaneous pentylenetetrazole-induced seizures at 300 mg/kg, ip after 4 hrs; format: functional, organism-based; parameters: dose 300 mg/kg; in short: as §3
Mus musculus [19] = assay: Anticonvulsant activity in CF1 albino mouse assessed as protection against maximal electroshock-induced seizures at 300 mg/kg, ip after 0.5 hrs; format: functional, organism-based; parameters: dose 300 mg/kg; in short: as §3
Mus musculus [20] = assay: Anticonvulsant activity in CF1 albino mouse assessed as protection against subcutaneous pentylenetetrazole-induced seizures at 300 mg/kg, ip after 0.5 hrs; format: functional, organism-based; parameters: dose 300 mg/kg; in short: as §3
Mus musculus [21] = assay: Neurotoxicity in CF1 albino mouse assessed as ataxia at 300 mg/kg, ip after 4 hrs by rotarod test; format: toxicity, organism-based; parameters: dose 300 mg/kg, route intraperitoneal; details: in vivo; in short: as §3
Mus musculus [22] = assay: Neurotoxicity in CF1 albino mouse assessed as tremors at 300 mg/kg, ip after 4 hrs by rotarod test; format: toxicity, organism-based; parameters: dose 300 mg/kg, route intraperitoneal; details: in vivo; in short: as §3
Mus musculus [23] = assay: Neurotoxicity in CF1 albino mouse assessed as mortality at 300 mg/kg, ip after 4 hrs by rotarod test; format: toxicity, organism-based; parameters: dose 300 mg/kg, route intraperitoneal; details: in vivo
In short: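 Male CF-1 albino mice, groups of eight, were given the compound ip as a suspension in 0.5% methylcellulose/water at 30, 100 and 300 mg/kg. Rotarod testing at 0.5 and 4 h scored inability to keep balance on the rod. The value is the lowest dose causing toxicity in half or more animals, with response comments such as death.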

Mus musculus [24] = assay: Anticonvulsant activity in CF1 albino mouse assessed as protection against electrically-induced seizure at 100 mg/kg, ip after 0.5 hrs by 6Hz psychomotor seizure test; format: functional, organism-based; parameters: dose 100 mg/kg
In short: (§4)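 Male CF-1 mice, compound suspended in 0.5% methylcellulose/water, given ip at 100 mg/kg; four mice per time point (0.25, 0.5, 1, 2, 4 h). Corneal stimulation with 0.2 ms monopolar rectangular pulses at 6 Hz for 3 s from a constant-current device, mice manually restrained. A mouse counted as protected if normal exploratory behaviour resumed within 10 s; motor impairment was noted alongside.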

Mus musculus [25] = assay: Neurotoxicity in ip dosed CF1 albino mouse assessed as dose required to cause toxicity after 4 hrs by rotarod test; format: organism-based; details: in vivo; in short: as §3
Rattus norvegicus [26] = assay: Anticonvulsant activity in Sprague-Dawley rat assessed as protection against pilocarpine-induced status epilepticus at 600 mg/kg, ip; format: functional, organism-based; parameters: dose 600 mg/kg
In short: (§5)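 Male Sprague–Dawley rats (150–180 g) received compound ip at 600 mg/kg, then a challenge dose of pilocarpine. Seizure severity graded on the Racine scale; rats were scored as protected or not, and body weight change was taken 24 h after the first stage III seizure.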

Mus musculus [27] = assay: Anticonvulsant activity in CF1 albino mouse assessed as protection against electrically-induced seizure at 100 mg/kg, ip after 0.25 hrs by 6Hz psychomotor seizure test; format: functional, organism-based; parameters: dose 100 mg/kg; in short: as §4
Mus musculus [28] = assay: Neurotoxicity in CF1 albino mouse at 300 mg/kg, ip after 0.5 hrs by rotarod test; format: toxicity, organism-based; parameters: dose 300 mg/kg, route intraperitoneal; details: in vivo; in short: as §3
Rattus norvegicus [29] = assay: Toxicity in Sprague-Dawley rat assessed as change in body weight at 600 mg/kg, ip measured after 24 hrs of clonus of one of the fore limbs seizure stage in non-protected rat; format: organism-based; parameters: dose 600 mg/kg, route intraperitoneal; details: in vivo; in short: as §5
Mus musculus [30] = assay: Anticonvulsant activity in CF1 albino mouse assessed as protection against electrically-induced seizure at 100 mg/kg, ip after 1 hr by 6Hz psychomotor seizure test; format: functional; details: route intraperitoneal; in short: as §4
Mus musculus [31] = assay: Toxicity in CF1 albino mouse assessed as minimal motor impairment at 100 mg/kg, ip after 2 hrs; format: organism-based; parameters: dose 100 mg/kg, route intraperitoneal; details: in vivo; in short: as §4
Mus musculus [32] = assay: Anticonvulsant activity in CF1 albino mouse assessed as protection against electrically-induced seizure at 100 mg/kg, ip after 4 hrs by 6Hz psychomotor seizure test; format: functional; in short: as §4
Rattus norvegicus [33] = assay: Toxicity in Sprague-Dawley rat assessed as change in body weight at 600 mg/kg, ip measured after 24 hrs of clonus of one of the fore limbs seizure stage in protected rat; format: organism-based; parameters: dose 600 mg/kg, route intraperitoneal; details: in vivo; in short: as §5
[34] = Displacement of [3H]batrachotoxin from neurotoxin site 2 of voltage-gated sodium channel in rat forebrain tissue; details: read-out: IC50
Rattus norvegicus [35] = assay: Anticonvulsant activity in Sprague-Dawley rat assessed as protection against pilocarpine-induced status epilepticus at 600 mg/kg, ip measured after clonus of one of the fore limbs seizure stage; format: functional, organism-based; parameters: dose 600 mg/kg; in short: as §5

| SMILES | Activity (Rattus norvegicus [1]) | Activity (Rattus norvegicus [2]) | ED50 (Rattus norvegicus [3]) | PI (Rattus norvegicus [5]) | Activity (Mus musculus [7]) | Time (Rattus norvegicus [8]) | TD50 [9] | Activity (Mus musculus [10]) | Activity (Rattus norvegicus [11]) | Activity (Rattus norvegicus [12]) | Activity (Mus musculus [14]) | Activity (Rattus norvegicus [15]) | Activity (Mus musculus [18]) | Activity (Mus musculus [19]) | Activity (Mus musculus [20]) | further results |
| --- | --- | --- | --- | --- | --- | --- | --- | --- | --- | --- | --- | --- | --- | --- | --- | --- |
| O=C1NC2(CCc3ccccc3C2)C(=O)N1CN1CCN(CCO)CC1 (centres undefined) | 50% | inactive | 14.9 mg/kg | >20.09 | 300 mg/kg | 4 h | > 300 mg/kg | 100 mg/kg | 25% | 100% | Non-toxic | 100% | – | – | – | Activity (Mus musculus [4]): 300 mg/kg; Activity (Mus musculus [6]): Non-toxic; Activity (Mus musculus [13]): 100 mg/kg; ED50 (Rattus norvegicus [16]): > 250 mg/kg |
| O=C1NC2(CCc3ccccc3C2)C(=O)N1CN1CCN(c2ccccc2F)CC1 (centres undefined) | – | – | – | – | 100 mg/kg | – | – | – | – | – | – | – | inactive | inactive | inactive | Activity (Mus musculus [17]): Non-toxic; Activity (Mus musculus [21]): Non-toxic; Activity (Mus musculus [22]): Non-toxic |
| O=C1NC2(CCc3ccccc3C2)C(=O)N1CN1CCN(Cc2ccccc2)CC1 (centres undefined) | 75% | 25% | – | – | 100 mg/kg | – | – | 100 mg/kg | 50% | 50% | Non-toxic | 50% | inactive | – | inactive | Activity (Mus musculus [23]): Non-toxic |
| O=C1CC2(CCc3ccccc3C2)C(=O)N1CN1CCN(c2cccc(C(F)(F)F)c2)CC1 (centres undefined) | 75% | inactive | 9 mg/kg | >27.78 | 100 mg/kg | 2 h | > 250 mg/kg | – | inactive | 100% | – | 75% | inactive | inactive | inactive | Activity (Mus musculus [24]): inactive; Activity (Mus musculus [25]): 300 mg/kg; Activity (Rattus norvegicus [26]): inactive; Activity (Mus musculus [27]): inactive; Activity (Mus musculus [28]): Non-toxic; Activity (Rattus norvegicus [29]): 15 g; Activity (Mus musculus [30]): 25%; Activity (Mus musculus [31]): Toxic; Activity (Mus musculus [32]): inactive; Activity (Rattus norvegicus [33]): Non-toxic; IC50 [34]: 9.28 µM; Activity (Rattus norvegicus [35]): inactive |
